Bioassay records deposited in PubChem by several laboratories.
Runt-SMMHC FRET – blocks binding of human RUNX1 Runt domain to CBFb-SMMHC. Cerulean-Runt/Venus-CBFb-SMMHC FRET ratio 530/480, 1 h. inhibition, % at 20 µM. actives 0.74% (n = 220,000);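 active = mean inhibition across duplicate retests at 20 µM reaching about 50%, limit read from the data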;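 note: 0% = DMSO wells and 100% = wells with excess untagged CBFb-SMMHC; inhibitors lower the FRET ratio by blocking Runt binding to CBFb-SMMHC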
Target sequence (Q01196 whole entry, looked up, the tested form may be a part): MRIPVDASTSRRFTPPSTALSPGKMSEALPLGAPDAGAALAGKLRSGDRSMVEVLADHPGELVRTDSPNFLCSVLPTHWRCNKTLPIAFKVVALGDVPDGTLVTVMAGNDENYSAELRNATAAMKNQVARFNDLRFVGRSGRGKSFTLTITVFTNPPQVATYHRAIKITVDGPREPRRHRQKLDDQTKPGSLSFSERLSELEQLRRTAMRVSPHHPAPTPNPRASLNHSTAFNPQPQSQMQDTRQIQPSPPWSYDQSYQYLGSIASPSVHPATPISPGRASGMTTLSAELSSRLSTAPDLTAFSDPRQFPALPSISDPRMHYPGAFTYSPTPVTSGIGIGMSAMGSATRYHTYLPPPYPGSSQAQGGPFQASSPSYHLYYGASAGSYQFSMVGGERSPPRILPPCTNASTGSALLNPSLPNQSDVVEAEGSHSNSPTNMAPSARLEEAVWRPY
Target sequence (Q13951 whole entry, looked up, the tested form may be a part): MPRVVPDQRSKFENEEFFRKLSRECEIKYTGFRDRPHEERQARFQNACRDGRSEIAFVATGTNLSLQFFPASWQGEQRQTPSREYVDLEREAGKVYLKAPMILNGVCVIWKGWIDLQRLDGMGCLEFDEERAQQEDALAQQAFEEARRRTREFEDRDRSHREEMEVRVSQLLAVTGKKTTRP
RanGTP-Imp inh – inhibitors of RanGTP-importin-beta interaction, primary screen, biochemical, FRET, CFP-Ran, YFP-importin-beta, homogeneous. cell-free CFP-Ran/YFP-importin-beta FRET ratio. inhibition, % (concentration not given with the values). actives 1.1% (n = 300,000). AID 2216;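 active = more than half of the replicate wells show a fall in the fluorescence ratio signal beyond about 16%, limit read from the data, passing the limit was not always enough; inconclusive = exactly half of the replicate wells pass the set limit; inactive = fewer than half of replicates pass the limit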;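 note: 0% = DMSO wells and 100% = Ran loaded with GDP instead of GTP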
Runt-CBFb FRET – inhibitors of human RUNX1 Runt domain binding to CBFb | inhibition, % at 20 µM | Cerulean-Runt/Venus-CBFb FRET ratio 530/480, 1 h | Q01196+Q13951 | actives 0.46% (n = 220,000);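 active = inhibition over about 50% at 20 µM in the single-dose screen, limit read from the data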;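 note: 0% = DMSO wells and 100% = excess unlabeled CBFb competitor control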
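Assay system: Cerulean-Runt domain / Medium: Tris 50 mM pH 7.5, KCl, K2SO4, 0.01% BSA / Timing: protein complex preformed 1 h, compound exposure 1 h, room temperature, dark / Measured by: FRET, excitation 422 nm, emission at 530 and 480 nm / Evaluation: loss of energy transfer signal / Control set: 5 µM unlabeled CBFb as full-inhibition high control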
CaV13 ICDI inh – Disruptors of the CACNA1D IQ motif to Ca2+-dependent inactivation inhibitor domain association, primary screening, Förster resonance energy transfer in intact living …; HEK cells, CFP/YFP FRET ICDI-IQ, plate reader, 10 min; percent FRET-ratio fall versus neutral wells; inhibition, % at 12.3 µM; actives 0.098% (n = 340,000); AID 743397;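 active = mean replicate inhibition of at least 30% and at least 1% of replicates passing that level; inconclusive = only one of the two criteria is met; inactive = neither criterion is met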;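 note: 0% = median of the neutral control wells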
Hck-Nef inh – inhibitors of human Hck kinase activated by Nef. AID 463187. inhibition, % at 20 µM. P08631. actives 0.68% (n = 220,000). Recombinant Hck-YEEI plus Nef, Z-Lyte FRET kinase assay;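 active = Hck-Nef kinase inhibition above about 50%, limit read from the data; inactive = inhibition below that limit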;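 note: 0% = DMSO with Hck plus Nef and 100% = Hck alone without Nef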
The depositor's hits bear a star; u = inconclusive; x = not tested or not shown; + = active, no number. Compounds with a hit are over-represented: about 1.5% of the library has one in this group of screens.

SMILES	Runt-SMMHC FRET	RanGTP-Imp inh	Runt-CBFb FRET	CaV13 ICDI inh	Hck-Nef inh
COc1cccc(CC(=O)NN2C(=O)NC3(CCCCC3)C2=O)c1	x	x	x	-3.3	x
CCN(CC)c1ccc(C=C2C(=O)OC3(CCCCC3)OC2=O)cc1	-24.1	u	-5.5	3.6	13.6
O=C1/C(=C/N(C(=O)c2ccco2)c2ccc(Cl)cc2)Sc2ccccc21	74.9*	9.8	21.3	x	6.1
Cn1c2ccccc2c(=O)c2ccc(C#Cc3ccc(N)cc3)cc21	x	85.5*	x	-14.1	x
Cc1cc(C)c2c(=O)n(CC(=O)N3CCC(Cc4ccccc4)CC3)sc2n1	50.4*	-4.2	-14.9	x	-11.0
COc1ccc(-c2nc3ccc(C(=O)NCC(OC)OC)cc3nc2-c2ccc(OC)cc2)cc1	2.8	15.5*	4.1	-8.0	7.9
O=C(Nc1cccnc1Cl)c1cc2c(s1)-c1ccccc1OC2	x	2.4	x	-3.6	x
O=C(COc1ccccc1)Nc1ccc2oc(=O)ccc2c1	x	0.4	x	-6.9	x
CC(C)OCCCn1c(=NC(=O)c2ccncc2)c(C#N)cc2c(=O)n3ccccc3nc21	46.5	57.3*	9.9	-9.4	108.5*
O=C(Nc1nc2c(s1)CN(Cc1ccccc1)CC2)C1CCCC1	118.4*	-4.6	52.6*	-2.0	27.9
N#CC1=C(N)Oc2cc(N)ccc2C1C1CC=CCC1 (centres undefined)	41.0	140.7*	42.5	-2.4	2.0
CNC(=S)N(Cc1ccc(Cl)cc1)Cc1cccs1	0.8	-1.4	0.9	-4.5	7.6
CC(=O)N1CCN(C(=O)CSc2nnc(C)n2-c2ccccc2)CC1	x	6.8	x	-20.4	x
COc1ccc(C(=O)Nc2nnc(CC(=O)N/N=C/c3ccc(O)cc3O)s2)cc1	x	108.4*	x	-13.7	x
O=C(COc1ccccc1[N+](=O)[O-])NCCC1=CCCCC1	-0.5	1.0	0.2	-3.6	21.9
COCCCNC(=O)/C(C#N)=C/c1c(N2CCN(c3ccccc3)CC2)nc2c(C)cccn2c1=O	x	31.5*	x	-3.8	x
Cc1cc(/C=C2\SC(=S)N(C)C2=O)c(C)n1-c1cccc(O)c1	-47.6	36.2*	-15.2	16.4	-8.8
Cc1cc(Nc2c(C)n(C)n(-c3ccccc3)c2=O)n2c(nc3ccccc32)c1C#N	54.3	107.1*	32.4	-0.8	6.6
CCn1c(SCC(=O)c2ccccc2)nc2sc3c(c2c1=O)CCN(C)C3	84.9*	8.5	10.1	8.8	4.7
CN1CCc2c(sc3c2C(=O)NC(/C=C/c2ccco2)N3)C1 (centres undefined)	x	77.7*	x	-7.3	3.9
O=C(O)c1cc(-c2ccc(/C=C3\NC(=O)N(c4ccc(Cl)cc4)C3=O)o2)ccc1Cl	81.1*	8.8	18.0	-6.1	8.4
Cc1cccc2sc(NNC(=O)c3ccc(S(=O)(=O)N4CCc5ccccc5C4)cc3)nc12	0.4	u	24.5	-6.1	-9.9
S=C1NC2=C(CCCC2=C2SCCCS2)C(c2ccccc2)N1 (centres undefined)	-3.9	-2.0	-6.4	-6.8	-6.9
COc1ccc(CCNC2=C(Cl)C(=O)N(CCc3ccccc3)C2=O)cc1OC	55.0*	-1.4	-2.2	-9.9	0.8
Cc1ccc(C)c(S(=O)(=O)N2CCN(C(=O)Cc3sc(C)nc3-c3ccc(F)cc3)CC2)c1	x	x	x	-5.8	x
SMILES	Runt-SMMHC FRET	RanGTP-Imp inh	Runt-CBFb FRET	CaV13 ICDI inh	Hck-Nef inh
COc1cc(C(=O)NCCNc2nc3ccc(C)cc3cc2C#N)cc(OC)c1OC	x	81.2*	x	1.8	x
Cc1cc(NCCCN2CCOCC2)n2c(nc3ccccc32)c1C#N	36.7	30.0*	19.0	-4.3	75.3*
Cc1ccc(-n2c(N)c(S(=O)(=O)c3ccccc3)c3nc4ccccc4nc32)cc1	2.7	0.0	x	-5.1	-6.1
N#CC1(C#N)C(c2ccccc2)OC23CCCCCC2C1(C#N)C(=N)O3 (centres undefined)	80.3*	u	40.1	-4.7	-2.1
CC(=O)N(C1=C(Cl)C(=O)c2ccccc2C1=O)C1CCCCC1	69.9*	4.0	33.1	15.6	-39.5
O=Cc1ccc(/C=C2\c3ccccc3C(=O)N2c2ccccc2)o1	x	x	x	-6.4	x
O=C1C=CC(=O)N1c1ccc(Sc2ccc([N+](=O)[O-])cc2)cc1	41.3	-5.1	25.8	x	50.1*
Cc1cccc(N2C(=O)C3C4C=CC(CC4)C3C2=O)c1 (centres undefined)	x	-4.3	x	-6.0	x
O=C(NCCO)c1ccc2nc(-c3ccco3)c(-c3ccco3)nc2c1	-18.4	3.2	6.2	-7.6	-4.3
Cc1cccn2c(=O)c(/C=C(\C#N)C(=O)NCc3ccco3)c(N3CCCCCC3)nc12	-7.9	-4.7	97.1*	-4.5	-3.1
CC(C)CCCC(C)NC(=O)c1cc(S(=O)(=O)N2CCCCC2)ccc1N1CCOCC1 (centres undefined)	x	x	x	-4.7	x
Cc1c(O)ccc2cc(S(=O)(=O)c3ccccc3)c(=O)oc12	x	131.8*	x	34.2*	x
Cc1ccc(C2C(C#N)=C(N)Oc3cc(N)ccc32)cc1 (centres undefined)	x	90.0*	x	-6.0	x
CC(=O)NC(c1cccc(F)c1)c1nc(-c2cccc(C(C)C)c2)cs1 (centres undefined)	x	x	x	-5.8	x
CCn1c(C)c(C(C)=O)c(N2CCN(C(c3ccccc3)c3ccccc3)CC2)nc1=S	23.4	57.3*	18.0	3.1	-5.8
Cc1cccc(N2CCC(N3CCN(C4CCCCC4)C(CCO)C3)CC2)c1C (centres undefined)	4.9	8.3	1.6	-6.1	6.4
CN(C)CCN(Cc1cccs1)S(=O)(=O)c1csc(C(N)=O)c1	x	3.3	x	-2.9	x
O=C1NC(=Nc2ccc(O)cc2)S/C1=C\C=C\c1ccco1	-11.3	2.1	10.0	-15.4	94.2*
Cc1ncc(CO)c(/C=N/NC(=O)c2cc(Br)ccc2O)c1O	-25.0	1.9	0.6	-4.5	8.9
COc1ccc(-c2cc3ccccc3oc2=O)cc1NC(=O)c1ccc([N+](=O)[O-])o1	-1.8	-2.4	0.0	-9.4	7.6
O=C(O)c1ccccc1-c1nc2ccccc2c(=O)[nH]1	-0.2	25.1*	-0.4	-5.1	-0.5
COc1ccc(-c2c(C)oc3c(CN4CCOCC4)c(O)ccc3c2=O)cc1	1.4	4.7	1.8	-4.8	-1.4
COc1cc(C(=O)NCCNc2nc3c(C)cccc3cc2C#N)cc(OC)c1OC	x	x	x	-4.6	x
NS(=O)(=O)c1ccc(N/N=C/c2ccccn2)c([N+](=O)[O-])c1	-0.1	0.7	0.1	-5.6	18.3
CC1(C)CC(=O)C2=C(C1)Nc1ccccc1S2	-18.0	2.5	4.9	-2.5	17.8
CCOC(=O)C(C)Sc1nc2c(c(-c3cccs3)c1C#N)CCC2 (centres undefined)	32.8	109.0*	1.9	-3.6	6.5
CCOc1ccc(N2CC(C(=O)N3CCN(c4ccccn4)CC3)CC2=O)cc1 (centres undefined)	x	x	x	-7.2	x
CCOc1ccccc1NC(=O)NNC(=O)COc1cccc(C)c1C	x	3.0	x	-5.0	x
